Measurements reported in ChEMBL document CHEMBL1154912, “Moluccensins H-J, 30-ketophragmalin limonoids from Xylocarpus moluccensis” (J Nat Prod, 2010).
In brackets after ≈: the same amount, converted by molar mass. Each block holds one molecule with its values, some of them ahead of it. Activity calls are given as the source filed them. The calls are words filed in the database; no cut-off is given here.

How the values were obtained:
[1] = Cytotoxicity against human ChaGo cells after 3 days by MTT assay; type: functional, cell-based; settings: 72 h
Summary of the method: (§1)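 Cells grown in RPMI-1640 with 25 mM HEPES, 0.25% sodium bicarbonate, 5% FBS and 100 µg/mL kanamycin. Freshly trypsinized cells seeded at 5000 per well, compound added from DMSO-diluted stock, cultured three days. Attached cells stained with MTT, bound dye solubilized, absorbance read at 540 nm. IC50 (50% growth inhibition) averaged from at least six independent determinations.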

SW-620 = test: Cytotoxicity against human SW620 cells after 3 days by MTT assay; type: functional, cell-based; settings: SW-620, 72 h; summary of the method: as §1
HepG2 = test: Cytotoxicity against human HepG2 cells after 3 days by MTT assay; type: functional, cell-based; settings: HepG2, 72 h; summary of the method: as §1
Enterococcus faecalis = test: Antibacterial activity against Enterococcus faecalis ATCC 29212 by broth microdilution method; type: functional
Summary of the method: (§2)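 Broth microdilution per NCCLS protocol in Mueller Hinton broth; serial doubling dilutions from 0.5 to 256 µg/mL; final inoculum 5 × 10^5 cfu/mL. MIC taken as lowest concentration with no visible growth judged by turbidity.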

[2] = Cytotoxicity against human KATO III cells after 3 days by MTT assay; type: functional, cell-based, KATO III cell; settings: 72 h; summary of the method: as §1
BT-474 = test: Cytotoxicity against human BT474 cells after 3 days by MTT assay; type: functional, cell-based; settings: BT-474, 72 h; summary of the method: as §1
Staphylococcus hominis = test: Antibacterial activity against Staphylococcus hominis ATCC 27844 by broth microdilution method; type: functional; summary of the method: as §2

SMILES: COC(=O)C[C@H]1[C@]2(C)C[C@]3(O)[C@@](O)(C(=O)C4=C(CC[C@]5(C)C4=CC(=O)O[C@H]5c4ccoc4)[C@]13C)[C@H]2OC(C)=O [MOLUCCENSIN H]
IC50 [1]: > 10 µg/mL | IC50 (SW-620): > 10 µg/mL | IC50 (HepG2): > 10 µg/mL | Activity (Enterococcus faecalis): inactive | IC50 [2]: > 10 µg/mL | IC50 (BT-474): > 10 µg/mL | Activity (Staphylococcus hominis): inactive

MIC (Enterococcus faecalis): 223 µg/mL (≈ 401 µM) | MIC (Staphylococcus hominis): 256 µg/mL (≈ 460 µM)
SMILES: COC(=O)C[C@H]1[C@]2(C)C[C@@]3(O)[C@]1(C)[C@H]1CC[C@]4(C)C(=C1C(=O)[C@@]3(OC)[C@H]2OC(C)=O)CC(=O)O[C@H]4c1ccoc1 [MOLUCCENSIN I]
IC50 [1]: > 10 µg/mL | IC50 (SW-620): > 10 µg/mL | IC50 (HepG2): > 10 µg/mL | IC50 [2]: > 10 µg/mL | IC50 (BT-474): > 10 µg/mL

SMILES: COC(=O)C[C@H]1[C@]2(C)C[C@]3(O)[C@@H](C(=O)C4=C5CC(=O)O[C@@H](c6ccoc6)[C@]5(C)CC[C@@H]4[C@]13C)[C@H]2OC(C)=O [MOLUCCENSIN J]
IC50 [1]: > 10 µg/mL | IC50 (SW-620): > 10 µg/mL | IC50 (HepG2): > 10 µg/mL | Activity (Enterococcus faecalis): inactive | IC50 [2]: > 10 µg/mL | IC50 (BT-474): > 10 µg/mL | Activity (Staphylococcus hominis): inactive
